The text below walks through data of ChEMBL document CHEMBL5321236, “Fluoro-labelled sp2-iminoglycolipids with immunomodulatory properties” (Eur J Med Chem, 2023).

Data set [1] concerns SW1573. As to the kind of experiment: Growth inhibition of human SW1573 cells measured after 48 hrs by SRB colorimetric assay. In kind it is functional. The method in brief: (§1)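 NCI-based protocol with sulforhodamine B read-out. Seeded 2500 (A549, HBL-100, HeLa, SW1573), 5000 (T-47D, WiDr, SW1573/P-gp) or 7000 (BJ-hTERT) cells/well. Exposed 48 h to serial decimal dilutions, 0.001–100 μM, from 40 mM DMSO stock. GI50 by NCI formulas; mean of three or more experiments ± SD.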
Background: In SRB staining, fixed cells bind dye roughly in proportion to their protein.

For data set [2], the system named is A549. As to the kind of experiment: Growth inhibition of human A549 cells measured after 48 hrs by SRB colorimetric assay. In kind it is functional. In short, it runs like this:
as §1

Data set [3] has as its system HeLa. As to the kind of experiment: Growth inhibition of human HeLa cells measured after 48 hrs by SRB colorimetric assay. Format: functional. In short, it runs like this:
as §1

For data set [4], the system named is T47D. As to the kind of experiment: Growth inhibition of human T47D cells measured after 48 hrs by SRB colorimetric assay. In kind it is functional. The method in brief:
as §1

In data set [5] the test system is HBL-100. As to the kind of experiment: Growth inhibition of human HBL-100 cells measured after 48 hrs by SRB colorimetric assay. In kind it is functional. The method in brief:
as §1

For data set [6], the system named is WiDr. As to the kind of experiment: Growth inhibition of human WiDr cells measured after 48 hrs by SRB colorimetric assay. Format: functional. In short, it runs like this: as §1
Data set [7] relates to BV-2. As to the kind of experiment: Antiinflammatory activity in mouse BV-2 cells assessed as restoration of […] expression level at 10 uM incubated for 24 hrs with LPS stimulation by qRT-PCR analysis. Format: functional, cell-based. The method in brief: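 Bv.2 microglia stimulated with LPS 200 ng/mL with or without compound at 10 μM for 24 h. Arg1 mRNA measured by qRT-PCR, Actinb as housekeeping gene, 2^-ΔΔCT method, fold change relative to basal. n ≥ 4 independent experiments in triplicate.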
(Quantitative PCR measures a nucleic acid by following its amplification.)

In data set [8] the test system is BV-2. As to the kind of experiment: Protection against LPS induced inflammation in mouse BV-2 cells assessed as decrease in Tnf-alpha mRNA expression at 10 uM incubated for 24 hrs with LPS stimulation by qRT-PCR analysis.
In data set [9] the target is Mitogen-activated protein kinase 14 (Mus musculus) (UniProt P47811). As to the kind of experiment: Inhibition of LPS-stimulated p38 alpha phosphorylation in mouse BV-2 cells at 10 uM measured after 60 to 90 mins by Western blot analysis. In kind it is cell-based. Conditions: time 60-90 min. In short, it runs like this: (§2)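 Bv.2 cells exposed with or without LPS for 15–90 min. Protein extracts run on SDS-PAGE, blotted to PVDF, probed with anti-phospho-p38α MAPK and anti-total p38α MAPK (1:1000), ECL detection. Quantified by densitometry, mean ± SEM, n = 3.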

In data set [10] the test system is BV-2. As to the kind of experiment: Cytotoxicity against mouse BV-2 cells at 10 uM measured after 24 hr by crystal violet staining based analysis. Format: toxicity, cell-based. As to conditions: bv-2, 24 h. In short, it runs like this:
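Bv.2 cells grown to 70% confluence, exposed 24 h in serum-free medium to 0.1, 1.0, 10 and 25 μM. Fixed with 1% glutaraldehyde, stained with 0.1% crystal violet, dye released in 10% acetic acid, absorbance 590 nm. Mean ± SEM, n ≥ 3 independent experiments.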

The subject of data set [11] is BV-2. The experiment in a line: Protection against LPS induced inflammation in mouse BV-2 cells assessed as decrease in IL1-beta mRNA expression at 10 uM incubated for 24 hrs with LPS stimulation by qRT-PCR analysis.
The target in data set [12] is Mitogen-activated protein kinase 14 (Mus musculus) (UniProt P47811). As to the kind of experiment: Inhibition of LPS-stimulated p38 alpha phosphorylation in mouse BV-2 cells at 10 uM measured after 30 mins by Western blot analysis. Format: cell-based. In short, it runs like this:
as §2

In data set [13] the test system is SW1573. The experiment in a line: Growth inhibition of human SW1573 cells overexpressing P-glycoprotein measured after 48 hrs in presence of verapamil by SRB colorimetric assay. Format: functional. In short, it runs like this: (§3)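 NCI-based protocol with sulforhodamine B read-out. Cells grown in RPMI 1640 with 5% FBS and 1 mM glutamine at 37 °C, 5% CO₂. Seeded 2500 (A549, HBL-100, HeLa, SW1573), 5000 (T-47D, WiDr, SW1573/P-gp) or 7000 (BJ-hTERT) cells/well. Exposed 48 h to serial decimal dilutions, 0.001–100 μM, from 40 mM DMSO stock. GI50 by NCI formulas; mean of three or more experiments ± SD.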

The test system of data set [14] is SW1573. The experiment in a line: Growth inhibition of human SW1573 cells measured after 48 hrs in absence of verapamil by SRB colorimetric assay. Format: functional. In short, it runs like this: as §3
Data set [15] is described as follows: Resistance factor, ratio of GI50 for growth inhibition of human SW1573 cells overexpressing P-glycoprotein measured after 48 hrs in presence of verapamil to GI50 for growth inhibition of human SW1573 cells measured after 48 hrs in presence of verapamil. Format: functional. In short, it runs like this: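 SW1573 parental and P-gp-overexpressing cells given 48 h exposure to serial dilutions (0.001–100 μM) in medium containing verapamil at a final 10 μM as P-gp transport inhibitor. SRB read-out, GI50 by NCI formulas. Resistance factor taken as GI50 in SW1573/P-gp divided by GI50 in SW1573.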

Data set [16] is described as follows: Resistance factor, ratio of GI50 for growth inhibition of human SW1573 cells overexpressing P-glycoprotein measured after 48 hrs in absence of verapamil to GI50 for growth inhibition of human SW1573 cells measured after 48 hrs in absence of verapamil. Format: functional. The method in brief:
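Resistance factor: GI50 in P-gp-overexpressing SW1573 divided by GI50 in parental SW1573, each from 48 h SRB growth-inhibition assay without verapamil. Values are means of three or more independent experiments.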

Data set [17] concerns SW1573. The experiment in a line: Growth inhibition of human SW1573 cells measured after 48 hrs in presence of verapamil by SRB colorimetric assay. Format: functional. In short, it runs like this:
as §3

The subject of data set [18] is SW1573. As to the kind of experiment: Growth inhibition of human SW1573 cells overexpressing P-glycoprotein measured after 48 hrs in absence of verapamil by SRB colorimetric assay. In kind it is functional. In short, it runs like this: as §3

Activity calls are given as the source filed them. No cut-off for these calls is given here. A value given as a limit tells only on which side of the number the result lay.

Chain of Mitogen-activated protein kinase 14 (Mus musculus) (P47811 whole entry): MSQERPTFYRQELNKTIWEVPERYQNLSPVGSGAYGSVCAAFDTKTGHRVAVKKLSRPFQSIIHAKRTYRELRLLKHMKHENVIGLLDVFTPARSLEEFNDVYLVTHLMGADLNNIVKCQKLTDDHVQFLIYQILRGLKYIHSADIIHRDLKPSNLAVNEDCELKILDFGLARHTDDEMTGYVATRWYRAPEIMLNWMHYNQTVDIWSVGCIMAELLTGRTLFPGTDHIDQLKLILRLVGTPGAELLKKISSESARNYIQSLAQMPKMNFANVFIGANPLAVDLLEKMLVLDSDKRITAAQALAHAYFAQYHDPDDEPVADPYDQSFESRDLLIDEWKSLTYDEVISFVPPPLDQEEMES

The term GI50 denotes the concentration at which growth is held to half of that of the control. For the molecule `CCCCCCCCCCCCS(=O)(=O)[C@@H]1[C@@H](OC)[C@@H](O)[C@H](O)[C@H]2COC(=O)N21`, the GI50 worked out at 21 µM in [1]; 15 µM in data set [2]; 20 µM in [3]; 17 µM in data set [4]; 20 µM in data set [5]; 21 µM in data set [6].
As for `O=C1OC[C@@H]2[C@@H](O)[C@H](O)[C@@H](O)[C@@H](O)N12`, the GI50 in [1], in [2], in data set [3], in data set [4], in data set [5] and in data set [6] was above 100 µM each time.
Take `CCCCCCCCCCCCS(=O)(=O)[C@@H]1[C@H](F)[C@@H](OCc2ccccc2)[C@H](O)[C@H]2COC(=O)N21`: the GI50 in [1] worked out at 4.2 µM; in [2] it was 4.3 µM; in data set [3], 3.3 µM; in data set [4], 9.7 µM; in [5] it was 4.2 µM; in data set [6], 3.6 µM. In addition, the outcome in [7], in data set [8] and in [11] was Active. The inhibition result in data set [9] and in data set [12] was “inactive” in each case. Besides, in data set [10], the Activity result was “Non-Toxic”.
In the case of `CCCCCCCCCCCCS[C@@H]1[C@@H](O)[C@@H](O)[C@H](O)[C@H]2COC(=O)N21`, the GI50 was determined as 25 µM in data set [1]; 18 µM in [2]; 19 µM in [3]; 25 µM in [4]; 26 µM in data set [5]; 23 µM in [6].
On to `CCCCCCCCCCCCS(=O)(=O)[C@@H]1[C@@H](F)[C@@H](O)[C@H](O)[C@H]2COC(=O)N21`, for which the GI50 in data set [1] was 3.6 µM; in data set [2], 2.9 µM; in data set [3], 3.1 µM; in data set [4], 10 µM; in data set [5], 7.4 µM; in data set [6], 4.3 µM.
Consider `O=c1[nH]cc(F)c(=O)[nH]1` [FLUOROURACIL], for which the 50% growth inhibitory concentration (GI50) in [1] was 4.3 µM; in data set [2], 2.2 µM; in [3], 15 µM; in data set [4] it was 47 µM; in [5], 5.5 µM; in [6], 49 µM.
Consider `O=C1OC[C@@H]2[C@@H](O)[C@H](OCc3ccccc3)[C@@H](F)[C@@H](O)N12`, for which the GI50 in [1], in data set [2], in data set [3], in data set [4], in data set [5] and in data set [6] was above 100 µM each time.
As for `CCCCCCCCCCCCS[C@@H]1[C@H](F)[C@@H](O)[C@H](O)[C@H]2COC(=O)N21`, the GI50 in [1] amounted to 22 µM; in data set [2] it was 17 µM; in data set [3] it was 19 µM; in data set [4], 21 µM; in data set [5], 22 µM; in [6], 21 µM. Further, the outcome in data set [8] and in data set [11] was Active. Also, the Activity entry in data set [10] is on record as “Non-Toxic”.
In the case of `O=C1OC[C@@H]2[C@@H](O)[C@H](O)[C@@H](F)[C@@H](O)N12`, the GI50 in data set [1], in data set [2], in data set [3], in data set [4], in data set [5] and in [6] was above 100 µM throughout. Moreover, the outcome in [8] and in data set [11] was Active. Further, in data set [10], the Activity result was “Non-Toxic”.
For the molecule `CCCCCCCCCCCCS[C@@H]1[C@H](O)[C@@H](O)[C@H](O)[C@H]2COC(=O)N21`, the GI50 was found to be 18 µM in data set [1]; 16 µM in data set [2]; 17 µM in data set [3]; 18 µM in [4]; 17 µM in [5]; 18 µM in data set [6].
`CC(=O)O[C@H]1C(=O)[C@@]2(C)[C@H]([C@H](OC(=O)c3ccccc3)[C@]3(O)C[C@H](OC(=O)[C@H](O)[C@@H](NC(=O)c4ccccc4)c4ccccc4)C(C)=C1C3(C)C)[C@]1(OC(C)=O)CO[C@@H]1C[C@@H]2O` [PACLITAXEL]: the GI50 in data set [13] turned out to be 0.00031 µM; in data set [14], 0.00053 µM; in [17] it was 0.00046 µM; in data set [18], 0.3 µM. The figures for the RatioGI50 in [15] and in data set [16] were 0.7 and 564, respectively.
For `O=C1OC[C@@H]2[C@@H](O)[C@H](O)[C@H](O)[C@@H](O)N12`, the 50% growth inhibitory concentration (GI50) in data set [1], in data set [2], in data set [3], in data set [4], in data set [5] and in data set [6] was above 100 µM throughout.
In the case of `O=C1OC[C@@H]2[C@@H](O)[C@H](OCc3ccccc3)[C@H](F)[C@@H](O)N12`, the 50% growth inhibitory concentration (GI50) in data set [1], in [2], in data set [3], in [4], in [5] and in [6] was above 100 µM throughout.
Regarding `CCCCCCCCCCCCS[C@@H]1[C@H](F)[C@@H](OCc2ccccc2)[C@H](O)[C@H]2COC(=O)N21`, the GI50 in data set [1] is 19 µM; in data set [2] it was 18 µM; in data set [3] it was 13 µM; in [4], 18 µM; in data set [5] it was 19 µM; in data set [6], 20 µM.
Regarding `CCCCCCCCCCCCS(=O)(=O)[C@@H]1[C@@H](F)[C@@H](OCc2ccccc2)[C@H](O)[C@H]2COC(=O)N21`, the GI50 was found to be 4.5 µM in [1]; 4.2 µM in data set [2]; 3.6 µM in data set [3]; 3.8 µM in [4]; 3.4 µM in [5]; 4.3 µM in data set [6].
`O=C1OC[C@@H]2[C@@H](O)[C@H](O)[C@H](F)[C@@H](O)N12`: the GI50 in data set [1], in [2], in [3], in data set [4], in data set [5] and in data set [6] was above 100 µM throughout.
For `CCCCCCCCCCCCS[C@@H]1[C@@H](F)[C@@H](OCc2ccccc2)[C@H](O)[C@H]2COC(=O)N21`, the GI50 in [1] came to 18 µM; in data set [2], 13 µM; in data set [3], 19 µM; in [4], 20 µM; in data set [5] it was 18 µM; in data set [6], 18 µM.
`CCCCCCCCCCCCS(=O)(=O)[C@@H]1[C@H](O)[C@@H](OCc2ccccc2)[C@H](O)[C@H]2COC(=O)N21`: the concentration for 50% growth inhibition (GI50) in [1] worked out at 10 µM; in [2] it was 7.1 µM; in data set [3] it was 9.2 µM; in data set [4], 14 µM; in data set [5] it was 15 µM; in [6] it was 13 µM. The result in data set [8] and in data set [11] was Active. Also, the Activity entry in data set [10] is on record as “Non-Toxic”.
